Assay outcomes (PubChem BioAssay)
The list is not random: actives were taken first. Their share in the collection is about 2.4%.
NPY-Y1 antag = NPY-Y1 receptor antagonists, primary screen, cell-based; Neuropeptide Y receptor type 1 (Homo sapiens), P25929; HEK293-CNG Y1 cells, membrane potential fluorescence; NPY at EC95, then isoproterenol; inhibition, % at 3.6 µM; 200,000 compounds, 1% hits; AID 1040, 2008;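 active means inhibition above the campaign mean inhibition of all tested compounds plus 3 SD, cut at about 20% in these data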
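Material: Y1- and CNG-channel-expressing HEK293 cells / Probe or stimulus: NPY 25 nM then isoproterenol 1 µM plus Ro 20-1724 25 µM / Doses: 3.6 µM single dose, DMSO 0.4% / Schedule: compound incubation 1 h at room temperature, readout 45 min post-stimulation / Signal: membrane potential fluorescence / Benchmarks: isoproterenol-only wells as full block versus NPY-plus-isoproterenol wells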
NPY-Y2 PAM-ag = NPY-Y2 potentiators or agonists, primary screen, cell-based; Neuropeptide Y receptor type 2 (Homo sapiens), P49146; cells expressing NPY-Y2, potentiator/agonist read-out; activation, % at 3.6 µM; 220,000 compounds, 0.45% hits; AID 1359, 2008; in the data active means activation above about 27%;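 further: cells stimulated with NPY near EC25 plus isoproterenol at EC100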
NPY1 pot ag = NPY-Y1 receptor potentiators or agonists, primary screen, cell-based | NPY-Y1 expressing cells, potentiator/agonist activation | activation, % at 3.6 µM | 220,000 compounds, 0.37% hits | Neuropeptide Y receptor type 1 (Homo sapiens), P25929 | AID 1304, 2008; in the data active means activation above about 33%, passing the limit was not always enough;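 further: cells stimulated with NPY at EC10 then isoproterenol at EC100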
S1P4 antagonist = S1P4 receptor antagonists, primary screen, cell-based | Sphingosine 1-phosphate receptor 4 (Homo sapiens), O95977 | S1P4-expressing cells, antagonist mode, reporter read-out | inhibition, % at 4.98 µM | 220,000 compounds, 0.26% hits | AID 1510, 2009; in the data active means inhibition above about 29%
Target sequence (O95977 whole entry, looked up): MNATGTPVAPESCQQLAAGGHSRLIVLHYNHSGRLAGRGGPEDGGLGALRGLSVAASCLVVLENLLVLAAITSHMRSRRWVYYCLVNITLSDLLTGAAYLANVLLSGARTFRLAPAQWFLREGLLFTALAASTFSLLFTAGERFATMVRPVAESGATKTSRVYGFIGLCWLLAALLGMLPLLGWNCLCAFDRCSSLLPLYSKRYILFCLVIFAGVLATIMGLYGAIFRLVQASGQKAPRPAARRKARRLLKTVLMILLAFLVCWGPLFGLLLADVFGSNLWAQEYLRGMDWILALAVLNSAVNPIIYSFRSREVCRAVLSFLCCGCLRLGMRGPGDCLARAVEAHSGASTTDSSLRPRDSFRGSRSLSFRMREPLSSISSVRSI
NPY Y2 blocker = NPY-Y2 receptor antagonists, primary screen, cell-based; AID 793, 2007; NPY-Y2 expressing cells, antagonist mode; inhibition, % at 2.7 µM; 140,000 compounds, 0.99% hits; Neuropeptide Y receptor type 2 (Homo sapiens), P49146
S1P4 ag = S1P4 receptor agonists, primary screen, cell-based; Sphingosine 1-phosphate receptor 4 (Homo sapiens), O95977; S1P4-expressing cell line, agonist reporter assay; activation, % at 4.98 µM; 220,000 compounds, 0.35% hits; in the data active means activation above about 11%
NPY1 antag conf = NPY-Y1 receptor antagonists, retest of hits, confirmation, HEK293-CNG cells, membrane potential fluorescence, triplicate | AID 1254, 2008 | 1,200 compounds, 21% hits | cAMP; NPY challenge against isoproterenol-raised cAMP | inhibition, % at 3.6 µM | shares compounds with NPY-Y1 antag; in the data active means inhibition above about 20%
NPY-Y2 antag ct = NPY-Y2 receptor antagonists, selectivity check, confirmation, counter-screen for NPY-Y1 antagonist project, HEK293-CNG cells, membrane potential fluorescence, triplicate. shares compounds with NPY-Y1 antag. antagonism; cells given NPY, then isoproterenol. inhibition, % at 3.6 µM. 1,200 compounds, 28% hits. AID 1255, 2008
Of the large screens only hits and unclear results are named; the others gave an inactive call (follow-up assays come after a bar, where shown). Unless noted, no stated cut-off is given here; in the data, active means inhibition above about 17%; inactive means the rest.

O/N=C/c1cc(Br)ccc1OCc1ccccc1F	none
O=C(Cc1ccccc1)NNC(=O)Nc1cccc(Cl)c1	none
O=C(O)/C=C/C(=O)Nc1ccc(NC(=O)c2ccccc2)c(Cl)c1	none (no result: NPY Y2 blocker)
Cc1ccc(NC(=O)CSc2nc3ccccc3c(=O)n2CCCN2CCCCC2)cc1Cl	NPY-Y1 antag 22.8 (no result: NPY Y2 blocker) | NPY1 antag conf 45.0 | NPY-Y2 antag ct 55.1
CCN1CCCc2cc(CN(CCN3CCOCC3)C(=S)Nc3cc(F)cc(F)c3)ccc21	none (no result: NPY Y2 blocker)
COc1ccc(C(=O)c2ccc(N(C)C)cc2)c(OC)c1	none
Cc1ccc2nc(SC(C)C(=O)N3CCCC3)[nH]c2c1 (centres undefined)	none
O=S(=O)(c1ccc2c(c1)OCCO2)N(Cc1ccc(F)cc1)Cc1nnc(-c2cccs2)o1	NPY-Y1 antag 45.3 | NPY1 antag conf inactive | NPY-Y2 antag ct inactive
O=C(NCCC1=CCCCC1)c1cc(-c2ccncc2)nc2ccccc12	NPY-Y1 antag 26.6 (no result: NPY Y2 blocker) | NPY1 antag conf 26.9 | NPY-Y2 antag ct 23.4
CN(c1ccccc1)P(=O)(N(C)c1ccccc1)N(C)c1ccccc1	NPY-Y1 antag 34.1 (no result: NPY Y2 blocker) | NPY1 antag conf 30.3 | NPY-Y2 antag ct 20.1
Cc1ccccc1Nc1scc(-c2ccc(Cl)cc2)[n+]1-c1ccccc1C	NPY-Y1 antag 36.0 (no result: NPY Y2 blocker) | NPY1 antag conf inactive | NPY-Y2 antag ct inactive
Cc1nc(NCCc2ccccc2F)c(C#N)c(C)c1[N+](=O)[O-]	NPY-Y1 antag 29.2 | NPY1 antag conf inactive | NPY-Y2 antag ct inactive
COc1cc(C2=Nc3ccc(Br)cc3C(c3ccccc3)N2CC(=O)NN)cc(OC)c1OC (centres undefined)	none (no result: NPY-Y1 antag, NPY Y2 blocker)
Cn1c(=NCC(O)COc2ccccc2)sc2ccccc21 (centres undefined)	NPY-Y1 antag 22.0 | NPY1 antag conf inactive | NPY-Y2 antag ct inactive
OC(CCN1CCOCC1)(c1ccc(Cl)cc1)C1CCCCC1 (centres undefined)	none
CCCCN(CC)CCCNC(=O)c1cn(CC)c2ccc(S(=O)(=O)N3CCc4ccccc4C3)cc2c1=O	NPY-Y1 antag 21.9 (no result: NPY Y2 blocker) | NPY1 antag conf inactive | NPY-Y2 antag ct 29.4
CSc1ccccc1NC(=O)CSCc1ccccc1Br	none
COc1cccc(-c2cc(C(=O)N3CCN(C(c4ccccc4)c4ccccc4)CC3)no2)c1	NPY-Y1 antag 23.6 | NPY1 antag conf inactive | NPY-Y2 antag ct inactive
Cc1cccc(CSC2=NCCN2C(=O)c2ccc(S(=O)(=O)N(C)C)cc2)c1	none (no result: NPY Y2 blocker)
N=c1n(CCN2CCOCC2)c2ccccc2n1Cc1ccccc1Br	NPY-Y1 antag 20.6 | NPY1 antag conf inactive | NPY-Y2 antag ct inactive
O=C(Nc1ccc(C(F)(F)F)cc1Cl)c1ccc(Cn2cc(Br)cn2)o1	NPY-Y1 antag 21.8 | NPY1 antag conf inactive | NPY-Y2 antag ct inactive
CSc1ccccc1NC(=O)CSCc1ccc(Br)cc1	NPY-Y1 antag 27 | NPY1 antag conf inactive | NPY-Y2 antag ct inactive
